How the values were obtained:
Plasmodium falciparum [1] = experiment: Antiplasmodial activity against chloroquine-resistant Plasmodium falciparum W2 infected in human A+ erythrocytes by HRP2 detection based ELISA; assay type: functional, cell-based
Outline: (§1)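 W2 blood-stage culture in A+ human erythrocytes in RPMI 1640 with 10% A+ human serum at 37 °C, under 3% O2/5% CO2. Growth was read with monoclonal antibodies against histidine- and alanine-rich protein II (HRPII). IC50 was estimated by curve fitting against drug-free controls.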

[2] = Selectivity index, ratio of MLD50 for african green monkey BGM cells to IC50 for chloroquine-resistant Plasmodium falciparum W2 infected in human A+ erythrocytes by HRP2 ELISA assay; assay type: toxicity, cell-based; conditions: read-out: Selectivity Index
[3] = Selectivity index, ratio of MLD50 for african green monkey BGM cells to IC50 for chloroquine-resistant Plasmodium falciparum W2 infected in human A+ erythrocytes by [3H]-hypoxanthine incorporation assay; assay type: toxicity, cell-based; conditions: read-out: Selectivity Index
[4] = Cytotoxicity against African green monkey BGM cells assessed as lethality after 24 hrs by neutral red dye based assay; assay type: cell-based; conditions: chlorocebus aethiops, read-out: MLD50
Outline: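 BGM monkey kidney cells grown in RPMI 1640 with 10% heat-inactivated foetal serum and gentamicin. Cells were seeded at 1 × 10⁵ cells/mL and left 18 h to adhere. Compounds were added across a 1000–1 dilution range for 24 h at 37 °C in 5% CO2. Cells took up neutral red for 2 h, were fixed with formaldehyde/CaCl2 and extracted with alcohol-acetic acid, then read at A540. Viability is % of untreated cells; MLD50 was calculated from this.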

Plasmodium falciparum [5] = experiment: Inhibition of N-terminally truncated Plasmodium falciparum SUMO-tagged DHODH (159 to 569 residues) expressed in Escherichia coli BL21(DE3) assessed as residual activity at 50 uM using L-dihydroorotate as substrate by DCIP-based colorimetric assay relative to control
Outline: (§2)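 Recombinant PfDHODH expressed in E. coli BL21(DE3) from a SUMO-His construct, IPTG-induced. Purified by Ni-NTA, then ULP1 tag cleavage, then size exclusion. Activity measured as continuous DCIP reduction at 600 nm over 60 s at 25 °C. Reaction: 50 mM Tris pH 8.15, 150 mM KCl, 0.1% Triton X-100, 1 mM L-dihydroorotate, 100 µM CoQ₀, 60 µM DCIP, 50 nM enzyme. Four replicates per concentration; activity relative to no-inhibitor control. IC50 from nonlinear fit.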

[6] = target: Dihydroorotate dehydrogenase (quinone), mitochondrial (Homo sapiens) (UniProt Q02127); experiment: Inhibition of recombinant human DHODH assessed as residual activity at 50 uM using L-dihydroorotate as substrate by DCIP-based colorimetric assay relative to control
Sequence of Dihydroorotate dehydrogenase (quinone), mitochondrial (Homo sapiens) (Q02127 whole entry): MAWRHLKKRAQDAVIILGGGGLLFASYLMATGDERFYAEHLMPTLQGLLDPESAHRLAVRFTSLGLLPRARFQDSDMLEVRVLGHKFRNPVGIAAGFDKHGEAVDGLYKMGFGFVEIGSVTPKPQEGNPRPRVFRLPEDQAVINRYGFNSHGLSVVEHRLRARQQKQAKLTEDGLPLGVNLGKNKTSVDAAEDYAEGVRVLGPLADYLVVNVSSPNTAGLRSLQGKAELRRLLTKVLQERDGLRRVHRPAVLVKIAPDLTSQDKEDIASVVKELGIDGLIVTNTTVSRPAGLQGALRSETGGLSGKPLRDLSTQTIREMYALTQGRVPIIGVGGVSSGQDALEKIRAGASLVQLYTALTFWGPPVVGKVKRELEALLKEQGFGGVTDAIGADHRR
Outline: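 Recombinant human DHODH at 20 nM final, in 50 mM Tris pH 8.15 with 150 mM KCl and 0.1% Triton X-100. Substrate was 1 mM L-dihydroorotate, with CoQ0 as acceptor and DCIP as dye. DCIP reduction was followed at 610 nm for 60 s at 25 °C, against a no-enzyme reference. Four replicates per concentration; activity is % of the uninhibited control.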

[7] = Inhibition of N-terminally truncated Plasmodium falciparum SUMO-tagged DHODH (159 to 569 residues) expressed in Escherichia coli BL21(DE3) using L-dihydroorotate as substrate by DCIP-based colorimetric assay; outline: as §2
Plasmodium falciparum [8] = experiment: Antiplasmodial activity against chloroquine-resistant Plasmodium falciparum W2 infected in human A+ erythrocytes assessed as inhibition of [3H]-hypoxanthine incorporation after 42 hrs by beta counting method; assay type: functional, cell-based
Outline: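 W2 parasites cultured at 37 °C in A+ human erythrocytes in RPMI 1640 with 10% A+ human serum, under low O2 (3% O2, 5% CO2). Compound dilutions were tested at 1% parasitemia and 1% haematocrit. [3H]-hypoxanthine uptake was read by beta counting after 42 h. IC50 was derived by curve fitting relative to drug-free controls.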

Plasmodium berghei [9] = experiment: (§3) Antimalarial activity against Plasmodium berghei NK65 infected in mouse assessed as reduction in parasitemia at 5 mg/kg, po administered daily for 3 consecutive days starting 24 hrs post inoculum challenge containing parasitized red blood cells measured on day 9 by giemsa staining based microscopic method; assay type: functional
Outline: (§4)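 P. berghei NK65 maintained by weekly blood passage. Mice inoculated i.p. with 1 × 10⁶ infected erythrocytes, randomized after ~24 h into groups of five. Oral dosing at 5 mg/kg once daily for 3 days, freshly diluted in 3% DMSO in RPMI; vehicle and amodiaquine controls. Parasitemia read on Giemsa-stained, methanol-fixed tail-blood thin smears. Inhibition is relative to untreated mice, taken as 100% growth.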

[10] = Selectivity index, ratio of MLD50 for african green monkey BGM cells to IC50 for chloroquine-resistant Plasmodium falciparum W2 infected in human A+ erythrocytes by SYBR Green based fluorescence assay; assay type: toxicity, cell-based
Plasmodium falciparum [11] = experiment: Antiplasmodial activity against chloroquine-resistant Plasmodium falciparum W2 infected in human A+ erythrocytes after 48 hrs by SYBR Green based fluorescence assay; assay type: functional, cell-based; conditions: W2, 48 h
Outline: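 W2 parasites kept at 37 °C in A+ human red cells in RPMI 1640 with 10% A+ human serum, under 3% O2/5% CO2/91% N2. Serial dilutions were run at 0.5% parasitemia and 2% haematocrit for 48 h at 37 °C. Cells were lysed in Tris/EDTA/saponin/Triton buffer with SYBR Safe for 30 min in the dark, then read at ex 485/em 535 nm. IC50 was curve-fitted against drug-free controls.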

[12] = Solubility of the compound at >100 uM; assay type: physicochemical
Plasmodium berghei [13] = experiment: as §3, with “7” for “9”; assay type: functional; outline: as §4
Plasmodium berghei [14] = experiment: as §3, with “11” for “9”; assay type: functional; outline: as §4
Plasmodium berghei [15] = experiment: as §3, with “5” for “9”; assay type: functional; outline: as §4
Plasmodium falciparum [16] = experiment: Antiplasmodial activity against chloroquine-resistant/mefloquine-sensitive Plasmodium falciparum W2 infected in human A+ erythrocytes assessed as inhibition of parasite growth by HRP2 detection based assay; assay type: functional, cell-based; outline: as §1

Cc1cc(Nc2ccc(C(F)(F)F)cc2)n2nc(C(F)(F)F)cc2n1
IC50 (Plasmodium falciparum [1]): 30.6 µM | selectivity ratio [2]: 3.5 | selectivity ratio [3]: 2.3 | CC50 at 24 h [4]: 108 µM | Activity (Plasmodium falciparum [5]): 33% | Activity [6]: 95% | IC50 [7]: > 100 µM | IC50 (Plasmodium falciparum [8]): 47.2 µM

Cc1cc2nc(C(F)(F)F)cc(Nc3ccc4ccccc4c3)n2n1
selectivity ratio [3]: 234 | CC50 at 24 h [4]: 2340 µM | inhibition in vivo at 5 mg/kg (Plasmodium berghei [9]): 4% | selectivity ratio [10]: 234 | IC50 (Plasmodium falciparum [11]): 10 µM | Activity (Plasmodium falciparum [5]): 60% | Activity [6]: 101% | solubility [12]: Insoluble | IC50 [7]: 0.16 µM | inhibition in vivo at 5 mg/kg (Plasmodium berghei [13]): 1% | IC50 (Plasmodium falciparum [8]): 10 µM | inhibition in vivo at 5 mg/kg (Plasmodium berghei [14]): 29% | inhibition in vivo at 5 mg/kg (Plasmodium berghei [15]): 25%

Cc1cc(Nc2ccccc2C(F)(F)F)n2nc(C(F)(F)F)cc2n1
IC50 (Plasmodium falciparum [1]): 44.4 µM | selectivity ratio [2]: 5.1 | selectivity ratio [3]: 4.6 | CC50 at 24 h [4]: 228 µM | Activity (Plasmodium falciparum [5]): 48% | Activity [6]: 93% | IC50 (Plasmodium falciparum [8]): 50 µM

FC(F)(F)c1cc(Nc2cc(Cl)cc(Cl)c2)n2nc(C(F)(F)F)nc2n1
IC50 (Plasmodium falciparum [16]): 12.3 µM

Cc1cc(Nc2ccc(Cl)cc2)n2nc(C)cc2n1
IC50 (Plasmodium falciparum [1]): 23.5 µM | selectivity ratio [2]: 24.1 | selectivity ratio [3]: 22 | CC50 at 24 h [4]: 566 µM | Activity (Plasmodium falciparum [5]): 74% | Activity [6]: 95% | IC50 (Plasmodium falciparum [8]): 25.7 µM

COc1cc(Nc2cc(C)nc3cc(C(F)(F)F)nn23)cc(OC)c1
IC50 (Plasmodium falciparum [1]): > 142 µM | CC50 at 24 h [4]: 256 µM | Activity (Plasmodium falciparum [5]): 57% | Activity [6]: 95% | IC50 [7]: > 400 µM | IC50 (Plasmodium falciparum [8]): > 142 µM

CCN(CC)CCCC(C)Nc1cc(C)nc2nc(C(F)(F)F)nn12 (configuration not stated)
IC50 (Plasmodium falciparum [16]): 39 µM

COc1cc(Nc2cc(C(F)(F)F)nc3cc(C)nn23)cc(OC)c1
selectivity ratio [3]: > 330 | CC50 at 24 h [4]: > 2840 µM | selectivity ratio [10]: > 330 | IC50 (Plasmodium falciparum [11]): 8.6 µM | Activity (Plasmodium falciparum [5]): 77% | Activity [6]: 104% | solubility [12]: Insoluble | IC50 (Plasmodium falciparum [8]): 8.6 µM

Cc1cc(Nc2ccccc2)n2nc(C)cc2n1
IC50 (Plasmodium falciparum [1]): 92.4 µM | selectivity ratio [2]: 3.4 | selectivity ratio [3]: 4.7 | CC50 at 24 h [4]: 315 µM | Activity (Plasmodium falciparum [5]): 66% | Activity [6]: 104% | IC50 (Plasmodium falciparum [8]): 67.2 µM

COc1ccc(Nc2cc(C)nc3nc(C(F)(F)F)nn23)cc1
IC50 (Plasmodium falciparum [16]): 0.4 µM

COc1cc(Nc2cc(C)nc3cc(C)nn23)cc(OC)c1
IC50 (Plasmodium falciparum [1]): 21.5 µM | selectivity ratio [2]: 8.7 | selectivity ratio [3]: 7 | CC50 at 24 h [4]: 188 µM | Activity (Plasmodium falciparum [5]): 42% | Activity [6]: 80% | IC50 [7]: > 400 µM | IC50 (Plasmodium falciparum [8]): 26.8 µM

Cc1cc(Nc2ccc3ccccc3c2)n2nc(C)cc2n1
selectivity ratio [3]: 79.6 | CC50 at 24 h [4]: 406 µM | inhibition in vivo at 5 mg/kg (Plasmodium berghei [9]): 53% | selectivity ratio [10]: 79.6 | IC50 (Plasmodium falciparum [11]): 5.1 µM | Activity (Plasmodium falciparum [5]): 41% | Activity [6]: 71.9% | solubility [12]: Insoluble | IC50 [7]: 4 µM | inhibition in vivo at 5 mg/kg (Plasmodium berghei [13]): 40% | IC50 (Plasmodium falciparum [8]): 5.1 µM | inhibition in vivo at 5 mg/kg (Plasmodium berghei [14]): 65% | inhibition in vivo at 5 mg/kg (Plasmodium berghei [15]): 50%

Cc1cc(Nc2ccc3ccccc3c2)n2nc(C(F)(F)F)cc2n1
selectivity ratio [3]: 468 | CC50 at 24 h [4]: 561 µM | inhibition in vivo at 5 mg/kg (Plasmodium berghei [9]): 47% | selectivity ratio [10]: 468 | IC50 (Plasmodium falciparum [11]): 1.2 µM | Activity (Plasmodium falciparum [5]): 67.5% | Activity [6]: 56.8% | solubility [12]: Insoluble | IC50 [7]: 6 µM | inhibition in vivo at 5 mg/kg (Plasmodium berghei [13]): 61% | IC50 (Plasmodium falciparum [8]): 1.2 µM | inhibition in vivo at 5 mg/kg (Plasmodium berghei [14]): 59% | inhibition in vivo at 5 mg/kg (Plasmodium berghei [15]): 50%

Cc1cc(Nc2ccccc2C(F)(F)F)n2nc(C)cc2n1
IC50 (Plasmodium falciparum [1]): 49 µM | selectivity ratio [2]: 2.1 | selectivity ratio [3]: 2.5 | CC50 at 24 h [4]: 105 µM | Activity (Plasmodium falciparum [5]): 94% | Activity [6]: 96% | IC50 (Plasmodium falciparum [8]): 42.5 µM

Cc1cc(Nc2ccc(Cl)cc2)n2nc(C(F)(F)F)cc2n1
IC50 (Plasmodium falciparum [1]): 67.5 µM | selectivity ratio [2]: 1 | selectivity ratio [3]: 1.3 | CC50 at 24 h [4]: 67.5 µM | Activity (Plasmodium falciparum [5]): 52% | Activity [6]: 121% | IC50 [7]: 23 µM | IC50 (Plasmodium falciparum [8]): 50.3 µM

Cc1cc(Nc2ccccc2)n2nc(C(F)(F)F)cc2n1
IC50 (Plasmodium falciparum [1]): > 171 µM | CC50 at 24 h [4]: 856 µM | Activity (Plasmodium falciparum [5]): 88% | Activity [6]: 113% | IC50 (Plasmodium falciparum [8]): > 171 µM

Cc1cc2nc(C(F)(F)F)cc(Nc3ccccc3)n2n1
selectivity ratio [3]: 15.2 | CC50 at 24 h [4]: 261 µM | selectivity ratio [10]: 15.2 | IC50 (Plasmodium falciparum [11]): 17.1 µM | Activity (Plasmodium falciparum [5]): 77% | Activity [6]: 122% | solubility [12]: Insoluble | IC50 (Plasmodium falciparum [8]): 17.1 µM

Cc1cc(Nc2ccc3ccccc3c2)n2nc(C(F)(F)F)nc2n1
selectivity ratio [2]: 18.5 | selectivity ratio [3]: 18.5 | CC50 at 24 h [4]: 425 µM | Activity (Plasmodium falciparum [5]): 37% | IC50 [7]: 0.7 µM

CCN(CC)Cc1cc(Nc2ccnc3cc(Cl)ccc23)ccc1O [AMODIAQUINE]
inhibition in vivo at 5 mg/kg (Plasmodium berghei [9]): 100% | IC50 (Plasmodium falciparum [11]): 0.006 µM | Activity (Plasmodium falciparum [5]): 79% | IC50 [7]: > 400 µM | inhibition in vivo at 5 mg/kg (Plasmodium berghei [13]): 100% | IC50 (Plasmodium falciparum [8]): 0.006 µM | inhibition in vivo at 5 mg/kg (Plasmodium berghei [14]): 100% | inhibition in vivo at 5 mg/kg (Plasmodium berghei [15]): 100%

Cc1cc(Nc2ccc(C(F)(F)F)cc2)n2nc(C)cc2n1
IC50 (Plasmodium falciparum [1]): 8.5 µM | selectivity ratio [2]: 10 | selectivity ratio [3]: 5.4 | CC50 at 24 h [4]: 85 µM | Activity (Plasmodium falciparum [5]): 34.3% | Activity [6]: 88% | IC50 [7]: 24 µM | IC50 (Plasmodium falciparum [8]): 15.7 µM

Source: ChEMBL document CHEMBL4002546, “Evaluation of 7-arylaminopyrazolo[1,5-a]pyrimidines as anti-Plasmodium falciparum, antimalarial, and Pf-dihydroorotate dehydrogenase inhibitors” (Eur J Med Chem, 2017)
